The text below walks through data of paper PMC12479363 (Nature Immunology, 2025).

In test [1] the test system is LPS-induced sepsis in mice. Kind of test: Moderate LPS. The class given is in vivo, mouse. The following applies: at 6 h, n = 10; for plasma IL-1β levels: vs saline. An outline of the steps:
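Sepsis was induced in wild-type mice (8–10 weeks, mixed sex) with LPS (O55:B5) 25 mg per kg i.p. At 5 h after LPS they received saline or test peptide 2 mg per kg i.v. Reference pore inhibitors were given i.p. Plasma IL-1β was measured by ELISA every 3 h up to 48 h.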

The test system of test [2] is LPS-induced sepsis in mice. Kind of test: Low-dose LPS. The settings on record: for plasma IL-1β levels: mild sepsis, at 24 h, vs saline, n = 10. The class given is in vivo, mouse. An outline of the steps: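 C57BL/6J and Gsdmd−/− mice (8–10 weeks, 50:50 female:male) were randomized, unblinded, and given LPS (O55:B5) 15 mg per kg i.p. At 16 h they received saline or test peptide 1 mg per kg i.v. Blood AST, BUN, ALT and CK were measured at day 2 (n = 6). Plasma IL-1β was measured by ELISA (n = 10).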

The subject of test [3] is LPS-induced sepsis in mice. Kind of test: Severe LPS. The test is classed as in vivo, mouse. The following applies: at 5 h, n = 10; for plasma IL-1β levels: vs saline.
In test [4] the test system is human blood leukocytes. Kind of test: Pyroptosis in human whole blood. The class given is cell-based. The following applies: DSF vs PBS, LPS + nigericin-treated blood, 1 h.
Test [5] concerns BMDMs. Kind of test: Cell membrane repair: CHMP4–GFP puncta and Annexin V. The test is classed as cell-based, mouse. The settings on record: 2 mM EDTA + 15 µM SK56, LPS + nigericin.
The target in test [6] is T1, pyroptotic cytomembranes, which contain GSDMD-NT pores (Homo sapiens, UniProt P57764).
T1 sequence (P57764 1-275 limits assumed): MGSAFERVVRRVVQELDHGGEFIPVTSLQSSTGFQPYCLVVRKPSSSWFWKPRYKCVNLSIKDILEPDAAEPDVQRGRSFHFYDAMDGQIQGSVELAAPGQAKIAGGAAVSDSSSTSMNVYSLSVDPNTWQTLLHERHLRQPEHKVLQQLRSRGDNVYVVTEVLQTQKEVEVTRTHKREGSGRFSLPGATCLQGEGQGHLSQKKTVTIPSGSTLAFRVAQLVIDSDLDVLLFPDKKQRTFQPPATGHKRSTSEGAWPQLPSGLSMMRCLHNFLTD
Kind of test: Biolayer interferometry, pyroptotic cytomembranes. The class given is binding. (In general: Biolayer interferometry detects binding as a change in optical thickness at a sensor tip.)

Structures can show the parent of a compound that is named as a salt. No end group written: not given here. *: point of attachment. Biotin = O=C1N[C@H]2[C@H](CS[C@H]2CCCCC(=O)*)N1; Ahx = NCCCCCC(=O)O

In the case of `COC(=O)/C=C/C(=O)OC` [DMF, dimethyl fumarate], the “organ damage markers in the plasma” value in test [1] and in test [3] was “lowered levels of organ damage markers” each time. The “plasma IL-1β levels” value in test [1], in test [2] and in test [3] was “reduced plasma IL-1β levels” each time.

Regarding `CCN(CC)C(=S)SSC(=S)N(CC)CC` [DSF, disulfiram], the “plasma IL-1β levels” value in test [1], in test [2] and in test [3] was “reduced plasma IL-1β levels” each time. Besides, in test [4], the “secretion of IL-1β and IL-18” value is listed as “completely blocked”. Further, the “organ damage markers in the plasma” value in test [3] is “failed to suppress BUN but inhibited the other three organ damage markers”.

On to `O=C(O)CN(CCN(CC(=O)O)CC(=O)O)CC(=O)O` [EDTA], for which the “proportion of Annexin V+ BMDMs” value in test [5] is recorded as “restored the proportion of Annexin V^+ BMDMs to the level seen in BMDMs without SK56 treatment”.

Turning to `COc1nccnc1NS(=O)(=O)c1ccc(NC(=O)/C=C/c2ccc([N+](=O)[O-])s2)cc1` [NSA, necrosulfonamide], the “organ damage markers in the plasma” value in test [1] is recorded as “lowered levels of organ damage markers”. The “blood biochemical markers (AST, BUN, ALT and CK)” value in test [2] (LPS 15 mg/kg, treatment at 16 h, day 2, vs saline-treated WT mice, n = 6) is “inhibited AST, BUN, ALT and CK”. Also, in test [3], the “organ damage markers in the plasma” value is given as “lowered levels of organ damage markers” and the “plasma IL-1β levels” value is “had no effect”.

“{Biotin-Ahx-Ahx}-SLEEFAKRVVEELVKEFNLDKRQESYLEMSALIQAQMGISERIIEIVLRHAAQTLK [Biotinylated SK56]” returned a Kd in test [6] of 10.9 nM.

Broadly, the Kd is the equilibrium constant for the complex coming apart. A low value points to a tighter complex.
